High-throughput results as filed in PubChem.
TRPC6 inhibitor – inhibitors of mouse TRPC6 channel. Q61143. HEK293-TRPC6, membrane potential dye, ACh-evoked depolarization; hits give low values. B-score at 10 µM. 1.1% of 310,000 active;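 active = B-score under library mean minus 3 SD, initial fluorescence not abnormally high, positive integrated signal ratio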;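 note: B-score derived from integrated fluorescence ratio over the kinetic read; more negative B-score means stronger inhibition of depolarization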
Target sequence (Q61143 whole entry, looked up): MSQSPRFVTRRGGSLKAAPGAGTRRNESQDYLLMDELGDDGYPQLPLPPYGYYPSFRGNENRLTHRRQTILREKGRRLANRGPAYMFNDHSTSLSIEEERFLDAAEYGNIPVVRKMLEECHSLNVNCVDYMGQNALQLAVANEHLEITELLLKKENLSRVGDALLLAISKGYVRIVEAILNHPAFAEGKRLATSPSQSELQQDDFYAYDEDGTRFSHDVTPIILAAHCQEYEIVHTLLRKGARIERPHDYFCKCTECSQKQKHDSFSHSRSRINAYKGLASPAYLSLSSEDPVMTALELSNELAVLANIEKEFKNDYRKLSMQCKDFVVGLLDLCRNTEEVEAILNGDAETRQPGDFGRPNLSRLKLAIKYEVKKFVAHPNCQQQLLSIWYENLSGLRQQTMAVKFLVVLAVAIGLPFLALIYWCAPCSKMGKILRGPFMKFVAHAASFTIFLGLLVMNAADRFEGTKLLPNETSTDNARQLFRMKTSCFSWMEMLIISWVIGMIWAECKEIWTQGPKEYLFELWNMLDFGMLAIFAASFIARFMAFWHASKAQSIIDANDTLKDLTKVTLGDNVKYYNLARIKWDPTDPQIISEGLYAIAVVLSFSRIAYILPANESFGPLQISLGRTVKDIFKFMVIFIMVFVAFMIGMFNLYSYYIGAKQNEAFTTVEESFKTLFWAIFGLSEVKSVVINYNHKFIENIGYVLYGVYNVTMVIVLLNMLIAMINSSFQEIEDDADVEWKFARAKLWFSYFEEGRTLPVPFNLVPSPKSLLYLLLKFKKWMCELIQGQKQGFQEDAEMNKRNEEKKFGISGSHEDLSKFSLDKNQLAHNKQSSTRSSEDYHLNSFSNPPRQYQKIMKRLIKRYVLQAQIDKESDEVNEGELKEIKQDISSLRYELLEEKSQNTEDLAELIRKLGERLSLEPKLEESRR
TRPC4 inh – inhibitors of mouse TRPC4 channel; B-score at 10 µM; HEK293 TRPC4beta/mu-opioid, DAMGO-evoked Fluo4 calcium flux; hits give low values; 0.39% of 300,000 active; AID 2247;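 active = B-score over 3 SD under the library average, no early fluorescence shift, positive overall ratio signal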
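test system = HEK293 cells with stable TRPC4beta plus mu-opioid receptor expression | detection = Fluo4 Ca2+ flux fluorescence | read-out = integrated fluorescence ratio relative to baseline, converted to per-well B score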
Kir21 inh – inhibitors of mouse Kir2.1 inward-rectifier potassium channel; B-score at 10 µM; HEK293-Kir2.1, FluxOR thallium flux fluorescence; hits give low values; P35561; 0.85% of 310,000 active;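 active = fluorescence ratio B-score at or below minus 3 SD of library scores, with starting-brightness B-score within 2 SD, cut at about -4.2 in these data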;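 note: channel flux triggered by added potassium and thallium sulfate stimulus; B-score of peak minus minimum fluorescence over baseline after thallium stimulus; more negative B-score means stronger Kir2.1 block with less thallium influx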
TRPC6 act – mouse TRPC6 channel activation. HEK293-TRPC6 membrane potential dye fluorescence; hits give high values. B-score at 10 µM. 0.13% of 310,000 active. AID 2550;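 active = B-score of the integrated fluorescence ratio above library mean plus 3 SD, and starting fluorescence ratio within library mean plus 5 SD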;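 note: higher score means more depolarization so channel activation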
TRPC4 act – activators of mouse TRPC4 channel | HEK293 TRPC4beta/mu-opioid, Fluo4 calcium fluorescence; hits give high values | Q9QUQ5 | B-score at 10 µM | 0.49% of 310,000 active;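 active = B-score above 5 SD of library B-scores, and initial fluorescence ratio not above library mean plus 5 SD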;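 note: positive B-score marks a calcium rise read as TRPC4 activation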
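Incubation: 45 min room-temperature Fluo4 loading, 110 s read / System: HEK293 cells stably co-expressing mouse TRPC4beta and mu-opioid receptor / Signal: Fluo4 fluorescence, kinetic / Control set: buffer (low) and maximal DAMGO (high) / Measure: integrated baseline-normalised fluorescence ratio, converted to per-well B score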
TRPC4 potent – TRPC4 (mouse) allosteric potentiation. Q9QUQ5. HEK293 TRPC4beta/mu-opioid, DAMGO EC20, Fluo-4 Ca2+ flux; hits give high values. B-score at 10 µM. 0.42% of 310,000 active. AID 2227;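 active = B-score of calcium response area above 5 SD of library B-scores, with initial fluorescence ratio within 5 SD of library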;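 note: B-score of integrated fluorescence ratio over time as area under calcium response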
TRPC4 spec 2 – mouse TRPC4 off-target activity of TRPC6 inhibitors, second screen. shares compounds with TRPC6 inhibitor. HEK293 TRPC4/MOR, membrane potential dye fluorescence; channel activated by saturating DAMGO dose. inhibition, % at 10 µM. 42% of 920 active. AID 2776;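 active = compounds whose fluorescence signal differed from control wells by over 3 SD, either direction, in both duplicate plates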
TRPC4 spec – selectivity of TRPC6 inhibitors: effect on mouse TRPC4 | shares compounds with TRPC6 inhibitor | HEK293 TRPC4/mu-opioid, membrane potential fluorescence | activity change, negative = inhibition, % at 10 µM | 61% of 920 active;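 active = rise or fall in signal beyond 3 SD of buffer-only wells in both replicate plates, either sign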;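 note: integrated kinetic ratio of fluorescence range over baseline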
HEK293 MPD ctr 2-1 – second counter-screen for TRPC6 inhibitors: parental HEK293 cells; shares compounds with TRPC6 inhibitor; parental HEK293 membrane potential dye fluorescence; maximal acetylcholine challenge after compound addition; signal change vs control, % at 10 µM; 31% of 920 active;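 active = membrane potential signal moving either way by over 3 SD of the maximum-effect control, in both duplicate plates, meaning non-specific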
HEK293 MPD ctr-1 – checks TRPC6 inhibitor effects in parental HEK293 cells | 60% of 920 active | AID 2780 | parental HEK293 membrane potential dye fluorescence | membrane potential signal change, % at 10 µM | shares compounds with TRPC6 inhibitor;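 active = membrane potential signal shifting up or down by more than 3 SD of buffer-only wells, on both duplicate plates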
HEK293 MPD ctr-2 – counter-screen for TRPC6 modulators: effect in parental HEK293 cells; shares compounds with TRPC6 inhibitor; membrane potential dye fluorescence; membrane potential signal change, % at 10 µM; 51% of 2,400 active; AID 488924;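 active = membrane potential signal moves up or down beyond 5 SD from buffer-only wells, on both duplicate plates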
HEK293 MPD ctr 2-2 – second counter-screen for TRPC6 modulators: effect in parental HEK293 cells; AID 488926; shares compounds with TRPC6 inhibitor; inhibition, % at 10 µM; 14% of 2,400 active; membrane potential dye fluorescence; after compound, maximal acetylcholine stimulation;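 active = membrane potential signal drops by more than 5 SD from the mean control signal, in both duplicate plates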;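 note: plate controls were acetylcholine ECmax control wells for no effect and buffer only wells for full effect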
TRPC4/MOR mod – tests whether TRPC6 modulators also affect mouse TRPC4; shares compounds with TRPC6 inhibitor; HEK293 TRPC4/mu-opioid, membrane potential fluorescence; percent change from control (negative = decrease, positive = increase), % at 10 µM; 69% of 2,400 active;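 active = membrane potential signal moved up or down beyond 5 SD of buffer control wells, in both duplicate plates, actives on both sides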;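 note: plate controls were assay buffer wells for no effect and DAMGO maximal-effect wells for full effect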
TRPC4/MOR inh 2 – second selectivity test of TRPC6 modulators against mouse TRPC4 | 55% of 2,400 active | inhibition, % at 10 µM | shares compounds with TRPC6 inhibitor | HEK293 TRPC4/mu-opioid, membrane potential dye fluorescence; stimulated with maximal-effect DAMGO;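 active = drop in membrane potential signal beyond 5 SD of the control wells in both duplicate plates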;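 note: TRPC4 counter screen for TRPC6 hits run under conditions tuned for TRPC6 not TRPC4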
TRPC6 block conf – mouse TRPC6 inhibitor confirmation; AID 488960; shares compounds with TRPC6 inhibitor; HEK293-TRPC6, membrane potential dye, ACh-evoked depolarization; 43% of 3,300 active; inhibition, % at 10 µM;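 active = fluorescence ratio falls more than 5 SD below the full-stimulation control mean, in both duplicate runs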;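 note: integrated fluorescence ratio of peak minus minimum over baseline after agonist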
TRPC6 act confirm – mouse TRPC6 activator confirmation. shares compounds with TRPC6 inhibitor. HEK293-TRPC6 membrane potential dye fluorescence, FDSS. activation, % at 10 µM. 11% of 2,800 active. AID 488961;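 active = ratio signal rise beyond 5 SD above unstimulated control wells' mean, seen in both duplicate runs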;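 note: plate controls were buffer EC0 wells for no effect and acetylcholine ECmax response for full effect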
The depositor's hits bear a star. An excerpt weighted towards active compounds, which were near 3% of everything screened.

CN1C(=O)/C(=C/c2ccc(N3CCCCCC3)o2)C(=O)NC1=S was read as TRPC6 inhibitor inactive, TRPC4 inh inactive, Kir21 inh -0.81, TRPC6 act 19*, TRPC4 act inactive, TRPC4 potent inactive, HEK293 MPD ctr-2 472%*, HEK293 MPD ctr 2-2 inactive, TRPC4/MOR mod 50%*, TRPC4/MOR inh 2 inactive, TRPC6 block conf inactive and TRPC6 act confirm 93%*.
NC(N)=N/N=C/c1ccc(N2CCOCC2)cc1 was read as TRPC6 inhibitor inactive, TRPC4 inh inactive, Kir21 inh -0.94, TRPC6 act inactive, TRPC4 act inactive and TRPC4 potent inactive.
`CN1CCC(OC(=O)C2c3ccccc3Oc3ccccc32)CC1` gave TRPC6 inhibitor -6.8*, TRPC4 inh inactive, Kir21 inh -2.8, TRPC6 act inactive, TRPC4 act inactive, TRPC4 potent inactive, TRPC4 spec 2 inactive, TRPC4 spec 4.7%*, HEK293 MPD ctr 2-1 inactive, HEK293 MPD ctr-1 8.4%* and TRPC6 block conf 67%*.
`CC(C)CC(NC(=O)C1CCCCC1)C(=O)N1CCC2(CC1)OCCO2` (stereo unspecified) gave TRPC6 inhibitor inactive, TRPC4 inh inactive, Kir21 inh 0.43, TRPC6 act inactive, TRPC4 act inactive and TRPC4 potent inactive.
For Clc1ccc2[nH]c3c(c2c1)CCNC3 the results were TRPC6 inhibitor -5.3*, TRPC4 inh inactive, Kir21 inh -0.93, TRPC6 act inactive, TRPC4 act inactive, TRPC4 potent inactive, HEK293 MPD ctr-2 inactive, HEK293 MPD ctr 2-2 inactive, TRPC4/MOR mod inactive, TRPC4/MOR inh 2 35%*, TRPC6 block conf inactive and TRPC6 act confirm inactive.
Screening C[N+]1(C)[C@@H]2CC[C@H]1CC(OC(=O)C(c1ccccc1)c1ccccc1)C2 (stereo partly specified) returned TRPC6 inhibitor -5.3*, TRPC4 inh inactive, Kir21 inh 0.94, TRPC6 act inactive, TRPC4 act inactive, TRPC4 potent inactive, HEK293 MPD ctr-2 inactive, HEK293 MPD ctr 2-2 91%*, TRPC4/MOR mod inactive, TRPC4/MOR inh 2 inactive, TRPC6 block conf 96%* and TRPC6 act confirm inactive.
Screening CN1CCC(OC(=O)Cc2ccccc2)CC1 returned TRPC6 inhibitor inactive, TRPC4 inh inactive, Kir21 inh -1.4, TRPC6 act inactive, TRPC4 act inactive and TRPC4 potent inactive.
Screening O=S(=O)(c1ccccc1)N1CCN2CCCC2C1 (stereo unspecified) returned TRPC6 inhibitor inactive, TRPC4 inh inactive, Kir21 inh 0.05, TRPC6 act inactive, TRPC4 act inactive and TRPC4 potent inactive.
Screening CC(=NCc1ccco1)c1c(O)n(-c2ccc(Cl)cc2)c(=O)[nH]c1=O returned TRPC6 inhibitor inactive, TRPC4 inh inactive, Kir21 inh -0.73, TRPC6 act inactive, TRPC4 act inactive and TRPC4 potent inactive.
`Cc1nc2c(C(=O)N3CCC4(CC3)OCCO4)cnn2c(C)c1Cc1cccc(Cl)c1` gave TRPC6 inhibitor -5.2*, TRPC4 inh inactive, Kir21 inh 0.86, TRPC6 act inactive, TRPC4 act inactive, TRPC4 potent inactive, HEK293 MPD ctr-2 inactive, HEK293 MPD ctr 2-2 inactive, TRPC4/MOR mod inactive, TRPC4/MOR inh 2 inactive and TRPC6 block conf 45%*.
CC/C(=N\N1CCCCCC1)c1c(O)n(-c2ccc(C)cc2)c(=O)[nH]c1=O was read as TRPC6 inhibitor inactive, TRPC4 inh inactive, Kir21 inh -0.59, TRPC6 act inactive, TRPC4 act inactive and TRPC4 potent inactive.
Screening O=C(O)c1[nH]c(=O)[nH]c(=O)c1F returned TRPC6 inhibitor inactive, TRPC4 inh inactive, Kir21 inh -2.1, TRPC6 act inactive, TRPC4 act inactive and TRPC4 potent inactive.
For C[N+](C)(N)CCOC(=O)C(O)(c1ccccc1)C1CCCCC1 (stereo unspecified) the results were TRPC6 inhibitor -9.6*, TRPC4 inh inactive, Kir21 inh 0.44, TRPC6 act inactive, TRPC4 act inactive, TRPC4 potent inactive, TRPC4 spec 2 inactive, TRPC4 spec inactive, HEK293 MPD ctr 2-1 -39%*, HEK293 MPD ctr-1 inactive, TRPC6 block conf 89%* and TRPC6 act confirm inactive.
